# Results: PubChem BioAssay AID651560 (Sanford-Burnham Center for Chemical Genomics, 2012)
# In all, about 360,000 compounds went through this assay and about 820 (0.23%) were called active. The sample as a whole holds a higher share of actives than the screen did. Unmarked numbers belong to inactive results.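 The calls were made as follows: active = compounds that cut the enzyme signal by at least half of the control window in the single-dose screen; inactive = the rest.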
# Target: Low molecular weight phosphotyrosine protein phosphatase (Homo sapiens) (UniProt P24666)
# Sequence (P24666 whole entry, looked up): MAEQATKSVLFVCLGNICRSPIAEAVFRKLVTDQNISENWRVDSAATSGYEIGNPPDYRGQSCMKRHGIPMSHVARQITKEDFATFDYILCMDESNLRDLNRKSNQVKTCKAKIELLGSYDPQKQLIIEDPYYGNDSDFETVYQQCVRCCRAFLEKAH
# Experiment: inhibition of human LMPTP-A enzyme – biochemical, fluorescence intensity, uHTS, primary screen (AID 651560);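 also: plate controls were DMSO wells with enzyme plus substrate for no effect and substrate without enzyme for full effect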
# Conditions: recombinant LMPTP-A, OMFP fluorogenic substrate, at 20 µM, stronger effect = higher value
# Outline: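 Assay system: LMPTP-A enzyme. Input: 0.625 nM LMPTP-A final. Probe or stimulus: 400 µM OMFP. Compound dosing: single 20 µM dose. Schedule: 50 min dark incubation at room temperature. Detection: fluorescence intensity of OMFP turnover product. Read-out: percent inhibition versus substrate-only and uninhibited controls. Benchmarks: no-enzyme low control, uninhibited high control.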
row,Compound,inhibition
1,CCOC(=O)N1CCN(C(=S)Nc2ccc(C)cc2C)CC1,-1.47%
2,O=C(COc1ccc([N+](=O)[O-])cc1)Nc1ccc(N2CCCC2)cc1,59.1% (active)
3,O=c1ccc2c(-c3ccccc3S(=O)(=O)O)c3ccc(O)c(O)c3oc-2c1O,58.1% (active)
4,O=C(COc1ccc(Cl)cc1Cl)NCCCNC(=O)c1cnccn1,-0.724%
5,Nc1ccc(Cl)c(S(=O)(=O)Nc2ccccc2Cl)c1,-0.587%
6,COc1ccc(CC(NC(C)=O)C(=O)NC2CCN(C(=O)c3ccc(Cl)cc3)CC2)cc1 (stereo unspecified),0.435%
7,CCOC(=O)Cc1cc(=O)[nH]c(/N=C(\N)Nc2ccc(OC)cc2)n1,-0.31%
8,O=S(=O)(c1ccc(F)cc1)N1CCN(C(=S)NCc2ccco2)CC1,0.0562%
9,O=C(CC(=O)N/N=C\c1cccc(Cl)c1Cl)NCc1ccccc1,-1.17%
10,COC(=O)c1c(NC(=O)CN(c2ccc(C)c(C)c2)S(C)(=O)=O)sc2c1CCCC2,1.37%
11,COC(=O)c1sc(C(F)(F)F)c(-c2ccccc2)c1S(=O)(=O)N(C)C,-0.149%
12,O=C(CNC(=O)c1cc2c(s1)CCC2)Nc1ccccc1Br,5.93%
13,COc1cc(OC)cc(/C(N)=N/O)c1,0.166%
14,O=C(Cn1c(=O)n(Cc2ccco2)c(=O)c2ccccc21)NCC1CCCO1 (stereo unspecified),-0.056%
15,COc1ccc2c(C)c(CCC(=O)NC3CC3)c(=O)oc2c1C,-1.16%
16,C[C@@H]1CN([C@@H](C)CO)C(=O)CCCn2nncc2CO[C@@H]1CN(C)S(=O)(=O)c1ccc(-c2ccccc2)cc1,-1.91%

row,Compound,inhibition
1,Cc1nc(CC(=O)NNS(=O)(=O)c2ccc(F)c(Cl)c2)cs1,-1.65%
2,CCC(C)Cn1c(O)cc2nn(-c3nc4ccccc4s3)c(=O)c-2c1C (stereo unspecified),52.5% (active)
3,O=C(CSc1ccc([N+](=O)[O-])cn1)Nc1ccc(N2CCOCC2)cc1,-0.239%
4,COc1ccc(OC)c(Nc2nc(-c3ccc(O)c(O)c3)cs2)c1,62.5% (active)
5,CC(CO)NCC12CC3CC(CC(C3)C1)C2 (stereo unspecified),-1.02%
6,COc1ccc(NC(=O)Nc2ccc3c(c2)C(=O)N([C@H](C)CO)C[C@H](C)[C@@H](CN(C)C(=O)Nc2ccc4c(c2)OCO4)O3)cc1,0.628%
7,Cc1cccc(OCC(O)CN2CCN(CCN3C(=O)c4cccc5cccc(c45)C3=O)CC2)c1C (stereo unspecified),8.73%
8,Cn1c2ccccc2c(=O)c2c(=O)n(Cc3ccco3)c(COc3ccccc3)nc21,69% (active)
9,FC(F)(F)c1ccc2c3n(nc2c1)CCN=C3c1ccc(Cl)cc1,-0.582%
10,CCN(CC)CCNC(=O)c1sc2ncn(CC(=O)Nc3ccc(C)c(Cl)c3)c(=O)c2c1C,-0.286%
11,CC(C)(C)S(=O)(=O)c1ccccc1-c1noc(-c2ccccc2)c1C(N)=O,-0.802%
12,Brc1cnc2ccccc2c1N1CCCCC1,4.39%
13,C=CCn1c(=O)c(C(=O)NCc2ccc3c(c2)OCO3)c(O)c2ccccc21,2.01%
14,COc1cc(OC)cc(C(=O)NNC(=O)Cc2cccs2)c1,1.69%
15,O=C(c1ccccc1)c1ccc2nc(N3CCCCC3)c3nncn3c2c1,2.58%
